Assay results: ChEMBL document CHEMBL1125212, “Dual-action cephalosporins: cephalosporin 3'-quinolone carbamates” (J Med Chem, 1991)
≈ marks a conversion by molar mass, not a printed value.

How the values were obtained:
[1] = system: Staphylococcus aureus; assay: The compound was tested in vitro for minimum inhibitory concentration against Staphylococcus aureus 67-0; assay type: functional
Procedure, shortened: (§1)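 Agar dilution on Mueller-Hinton agar using 2-fold serial dilutions, giving final 128 to 0.0156 μg/mL (extended to 0.000977 μg/mL where needed). Inoculum was overnight broth culture diluted 100-fold, about 3×10^4 CFU/spot, applied by replicator. MIC read after overnight incubation at 36 °C.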

[2] = system: Escherichia coli; assay: Minimum inhibitory concentration for inhibition of [14C]- Pen G binding to Escherichia coli UB1005; assay type: functional
Procedure, shortened: (§2)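 Membranes from sonicated E. coli UB1005 were solubilized. Binding to penicillin-binding proteins was measured as inhibition of [14C]penicillin G binding.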

[3] = system: Escherichia coli; assay: The compound was tested in vitro for minimum inhibitory concentration against Escherichia coli TEM-1; assay type: functional; procedure, shortened: as §1
[4] = system: Escherichia coli; assay: The compound was evaluated for the inhibition of [14C]- Pen G binding to Escherichia coli UB1005 penicillin-binding protein 1a 90 kDa.; procedure, shortened: as §2
[5] = system: Pseudomonas aeruginosa; assay: The compound was tested in vitro for minimum inhibitory concentration against Pseudomonas aeruginosa 18S/H; assay type: functional; procedure, shortened: as §1
[6] = system: Escherichia coli; assay: Minimum inhibitory concentration required to inhibit the activity of Escherichia coli ATCC 25922; assay type: functional; procedure, shortened: as §1
[7] = system: Enterobacter cloacae; assay: The compound was tested in vitro for minimum inhibitory concentration against Enterobacter cloacae P99; assay type: functional
[8] = system: Escherichia coli; assay: The compound was tested in vitro for minimum inhibitory concentration against Escherichia coli ATCC 25922; assay type: functional; procedure, shortened: as §1
[9] = system: Escherichia coli; assay: The compound was evaluated for the inhibition of [14C]- Pen G binding to Escherichia coli UB1005 penicillin-binding protein 2 66 kDa.; procedure, shortened: as §2
[10] = system: Enterococcus faecalis; assay: The compound was tested in vitro for minimum inhibitory concentration against Enterococcus faecalis ATCC 29212; assay type: functional; procedure, shortened: as §1
[11] = system: Proteus vulgaris; assay: The compound was tested in vitro for minimum inhibitory concentration against Proteus vulgaris 1028 BC; assay type: functional
Procedure, shortened: (§3)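 Proteus MICs by agar dilution on Mueller-Hinton medium containing 3% agar. Serial 2-fold dilutions gave final 128 to 0.0156 μg/mL (further to 0.000977 μg/mL). Inoculum was overnight broth diluted 100-fold, about 3×10^4 CFU/spot. Plates read after overnight incubation at 36 °C.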

[12] = system: Serratia marcescens; assay: The compound was tested in vitro for minimum inhibitory concentration against Serratia marcescens 1071; assay type: functional; procedure, shortened: as §1
[13] = system: Escherichia coli; assay: The compound was evaluated for the inhibition of [14C]- Pen G binding to Escherichia coli UB1005 penicillin-binding protein 1b 90 kDa.; procedure, shortened: as §2
[14] = system: Staphylococcus aureus; assay: The compound was tested in vitro for minimum inhibitory concentration against Staphylococcus aureus smith; assay type: functional; procedure, shortened: as §1
[15] = system: Escherichia coli; assay: Inhibitory activity on replicative DNA biosynthesis in Escherichia coli H560 (permeabilised cells); assay type: functional, organism-based
Procedure, shortened: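 E. coli H560 cells permeabilized with toluene. ATP-dependent incorporation of [3H]thymidine into trichloroacetic acid-insoluble material was measured. IC50 taken as the concentration giving 50% inhibition.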

[16] = system: Streptococcus pneumoniae; assay: The compound was tested in vitro for minimum inhibitory concentration against Streptococcus pneumoniae 6301; assay type: functional
Procedure, shortened: (§4)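 Streptococci tested by agar dilution on brain heart infusion agar with 20 units/mL bovine liver catalase. Final drug range 128 to 0.0156 μg/mL by 2-fold steps, extended to 0.000977 μg/mL when required. Inoculum about 3×10^4 CFU/spot from overnight broth diluted 100-fold. MIC after overnight incubation at 36 °C.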

[17] = system: Streptococcus pyogenes; assay: The compound was tested in vitro for minimum inhibitory concentration against Streptococcus pyogenes; assay type: functional; procedure, shortened: as §4
[18] = system: Proteus mirabilis; assay: The compound was tested in vitro for minimum inhibitory concentration against Proteus mirabilis 90; assay type: functional; procedure, shortened: as §3
[19] = system: Pseudomonas aeruginosa; assay: The compound was tested in vitro for minimum inhibitory concentration against Pseudomonas aeruginosa 8780; assay type: functional; procedure, shortened: as §1
[20] = system: Citrobacter freundii; assay: The compound was tested in vitro for minimum inhibitory concentration against Citrobacter Freundii BS-16; assay type: functional; procedure, shortened: as §1
[21] = system: Escherichia coli; assay: The compound was tested in vitro for minimum inhibitory concentration against Escherichia coli 257; assay type: functional; procedure, shortened: as §1
[22] = system: Escherichia coli; assay: The compound was evaluated for the inhibition of [14C]- Pen G binding to Escherichia coli UB1005 penicillin-binding protein 3 60 kDa.; procedure, shortened: as §2
[23] = system: Escherichia coli; assay: Minimum inhibitory concentration required to inhibit the activity of Escherichia coli UB1005; assay type: functional; procedure, shortened: as §1
[24] = system: Micrococcus luteus; assay: The compound was tested in vitro for minimum inhibitory concentration against Micrococcus luteus ATCC 9341; assay type: functional; procedure, shortened: as §1
[25] = system: Klebsiella pneumoniae; assay: The compound was tested in vitro for minimum inhibitory concentration against Klebsiella pneumoniae A; assay type: functional; procedure, shortened: as §1
[26] = system: Staphylococcus aureus; assay: The compound was tested in vitro for minimum inhibitory concentration against Staphylococcus aureus 753; assay type: functional; procedure, shortened: as §1

Compound	MIC [1] [µg/mL]	MIC [2] [µg/mL]	MIC [3] [µg/mL]	Inhibitory concentration [4] [µg/mL]	MIC [5] [µg/mL]	MIC [6] [µg/mL]	MIC [7] [µg/mL]	MIC [8] [µg/mL]	Inhibitory concentration [9] [µg/mL]	MIC [10] [µg/mL]	MIC [11] [µg/mL]	MIC [12] [µg/mL]	Inhibitory concentration [13] [µg/mL]	MIC [14] [µg/mL]	IC50 [15] [µg/mL]	MIC [16] [µg/mL]	MIC [17] [µg/mL]	MIC [18] [µg/mL]	MIC [19] [µg/mL]	MIC [20] [µg/mL]	other results
N#CCC(=O)N[C@@H]1C(=O)N2C(C(=O)O)=C(COC(=O)N3CCN(c4cc5c(cc4F)c(=O)c(C(=O)O)cn5C4CC4)CC3)CS[C@H]12	2 (≈ 3.06 µM)	1 (≈ 1.53 µM)	0.063 (≈ 0.0962 µM)	> 100	0.5 (≈ 0.764 µM)	0.06 (≈ 0.0917 µM)	< 0.016	0.063 (≈ 0.0962 µM)	> 100	4 (≈ 6.11 µM)	0.031 (≈ 0.0474 µM)	0.125 (≈ 0.191 µM)	> 100	0.25 (≈ 0.382 µM)	1 (≈ 1.53 µM)	0.031 (≈ 0.0474 µM)	0.031 (≈ 0.0474 µM)	0.5 (≈ 0.764 µM)	1 (≈ 1.53 µM)	0.063 (≈ 0.0962 µM)	MIC [21]: 0.063 µg/mL (≈ 0.0962 µM); Inhibitory concentration [22]: 100 µg/mL; MIC [23]: 1 µg/mL (≈ 1.53 µM); MIC [24]: 0.125 µg/mL (≈ 0.191 µM); MIC [25]: 0.125 µg/mL (≈ 0.191 µM); MIC [26]: 1 µg/mL (≈ 1.53 µM)
Nc1nc(/C(=N/OCC(=O)O)C(=O)N[C@@H]2C(=O)N3C(C(=O)O)=C(COC(=O)N4CCN(c5cc6c(cc5F)c(=O)c(C(=O)O)cn6C5CC5)CC4)CS[C@H]23)cs1	4 (≈ 4.91 µM)	1 (≈ 1.23 µM)	0.063 (≈ 0.0773 µM)	100	1 (≈ 1.23 µM)	0.03 (≈ 0.0368 µM)	0.063 (≈ 0.0773 µM)	0.031 (≈ 0.038 µM)	> 100	1 (≈ 1.23 µM)	0.125 (≈ 0.153 µM)	0.25 (≈ 0.307 µM)	10	0.5 (≈ 0.614 µM)	1.7 (≈ 2.09 µM)	0.125 (≈ 0.153 µM)	0.063 (≈ 0.0773 µM)	0.125 (≈ 0.153 µM)	1 (≈ 1.23 µM)	0.125 (≈ 0.153 µM)	MIC [21]: 0.031 µg/mL (≈ 0.038 µM); Inhibitory concentration [22]: < 0.1 µg/mL; MIC [23]: 1 µg/mL (≈ 1.23 µM); MIC [24]: 0.5 µg/mL (≈ 0.614 µM); MIC [25]: 0.125 µg/mL (≈ 0.153 µM); MIC [26]: 4 µg/mL (≈ 4.91 µM)
O=C(COc1ccccc1)N[C@@H]1C(=O)N2C(C(=O)O)=C(COC(=O)N3CCN(c4cc5c(cc4F)c(=O)c(C(=O)O)cn5C4CC4)CC3)CS[C@H]12	4 (≈ 5.54 µM)	2 (≈ 2.77 µM)	0.063 (≈ 0.0873 µM)	> 100	0.5 (≈ 0.693 µM)	0.06 (≈ 0.0831 µM)	0.031 (≈ 0.043 µM)	0.063 (≈ 0.0873 µM)	> 100	4 (≈ 5.54 µM)	0.125 (≈ 0.173 µM)	0.25 (≈ 0.346 µM)	> 100	0.25 (≈ 0.346 µM)	4.2 (≈ 5.82 µM)	0.031 (≈ 0.043 µM)	0.031 (≈ 0.043 µM)	0.125 (≈ 0.173 µM)	1 (≈ 1.39 µM)	0.063 (≈ 0.0873 µM)	MIC [21]: 0.063 µg/mL (≈ 0.0873 µM); Inhibitory concentration [22]: > 100 µg/mL; MIC [23]: 2 µg/mL (≈ 2.77 µM); MIC [24]: 0.031 µg/mL (≈ 0.043 µM); MIC [25]: 0.25 µg/mL (≈ 0.346 µM); MIC [26]: 4 µg/mL (≈ 5.54 µM)
